Assay results taken from PMC2413043 (The Journal of Experimental Medicine, 2008).
“Also recorded” adds a separate entry of the source.

What was measured:
[1] = tested on: NF-κB pathway; assay: LPS activation of the NF-κB pathway; assay type: cell-based; conditions: Fig. S2
[2] = tested on: Elk-1; assay: Phosphorylation of Elk-1 by immunoblot in RAW cells; assay type: cell-based, mouse; conditions: TSA 30 ng/ml 1 h and/or LPS 100 ng/ml 30 min
Summary of the method: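 RAW 264.7 cells grown in DME with 10% FBS were pretreated with TSA 30 ng/ml for 1 h, then given LPS 100 ng/ml for 30 min. Lysates were immunoblotted with phospho-specific antibodies to MAPK cascade members (phospho-MKK3/6, phospho-Elk-1).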

[3] = tested on: MKP-1 and p300; assay: MKP-1 interaction with p300 by co-immunoprecipitation in RAW cells; assay type: cell-based, mouse; conditions: RAW cells treated with TSA; IP p300, blot MKP-1
[4] = tested on: MKP-1; assay: MKP-1 expression in RAW cells by immunoblot; assay type: cell-based, mouse; conditions: LPS and TSA 1 h
[5] = tested on: MKP-1-ERα and p38; assay: MKP-1-ERα/p38 interaction by co-immunoprecipitation in HeLa cells; assay type: cell-based; conditions: 4-HT, LPS and TSA 1 h
[6] = tested on: p38; assay: Phospho-p38 in RAW cells with MKP-1 siRNA or control siRNA; assay type: cell-based, mouse
Summary of the method: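 RAW cells stably transfected with vectors encoding hairpin siRNA against MKP-1 nucleotides 67–85 or 743–761, or a control sequence, with separate clones isolated. Knockdown was confirmed by MKP-1 immunoblot. Clones were treated with LPS and TSA, and lysates were immunoblotted for NOS2 and MAPK family members, including phospho-p38.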

[7] = tested on: NOS2; assay: NOS2 expression in RAW cells with MKP-1 siRNA or control siRNA; assay type: cell-based, mouse; conditions: LPS and TSA
Summary of the method: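 RAW 264.7 cells were stably transfected with vectors encoding siRNA hairpins against MKP-1 nucleotides 67–85 or 743–761, or with a control hairpin. Knockdown in the isolated clones was confirmed by MKP-1 immunoblot. Clones were treated with LPS and TSA, and lysates were immunoblotted for NOS2 and MAPK family members.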

[8] = tested on: p38; assay: Phospho-p38 in primary peritoneal macrophages; assay type: cell-based, mouse; conditions: LPS, TSA or both
Summary of the method: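 Resident (non-thioglycolate-elicited) peritoneal macrophages were collected by PBS lavage from WT and MKP-1−/− mice. Cells were stimulated with LPS, TSA or both, and lysates were immunoblotted for total and phospho-p38.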

[9] = tested on: MKP-1 KO mice; assay: LPS-induced mortality in MKP-1 KO mice; assay type: in vivo, mouse; conditions: LPS 20 mg/kg; n = 5; P = 0.17 LPS vs. LPS with TSA
[10] = tested on: mouse liver; assay: LPS-induced liver inflammation, histology; assay type: in vivo; conditions: hematoxylin and eosin
Summary of the method: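 Mice received saline (control) or TSA i.p. each day from day −2, then an i.p. LPS injection on day 0. Livers were harvested 2 h or 2 d after LPS, sectioned and stained with hematoxylin and eosin to assess leukocyte infiltration, edema and necrosis.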

[11] = tested on: TNF-α; assay: TNF-α in media of primary macrophages by ELISA; assay type: cell-based, mouse; conditions: TSA and LPS, 4 h, n = 2 ± SD
Summary of the method: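 Primary peritoneal macrophages collected by PBS lavage from resting WT or MKP-1−/− mice, not thioglycolate-elicited; the mice were on a C57BL/6J background. Cells stimulated with TSA, LPS or both. After 4 h, TNF-α and IL-1β in the media were measured by ELISA; n = 2, mean ± SD.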

[12] = tested on: NOS2; assay: Liver NOS2 protein by immunoblot; assay type: in vivo, mouse; conditions: TSA pretreatment 4 h, LPS 16 h
Summary of the method: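 Mice were pretreated with increasing amounts of TSA for 4 h, then given LPS for 16 h. Liver was harvested and its lysate immunoblotted for NOS2, with MEK1 as the loading control.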

[13] = tested on: MKP-1; assay: MKP-1 acetylation in mouse liver by immunoprecipitation; assay type: in vivo; conditions: TSA pretreatment 4 h, LPS 16 h; IP MKP-1, blot Ac-Lys
Summary of the method: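 Mice pretreated with TSA for 4 h, then given LPS for 16 h. Liver lysates were immunoprecipitated with anti-MKP-1 and immunoblotted with anti-acetyl-lysine or anti-MKP-1.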

CC(/C=C/C(=O)NO)=C\[C@@H](C)C(=O)c1ccc(N(C)C)cc1 [TSA, trichostatin A]
LPS activation of the NF-κB pathway [1]: does not affect LPS activation of the NF-κB pathway
LPS-triggered IκBα degradation [1]: slightly increases
LPS-triggered p65 nuclear translocation [1]: slightly increases
NF-κB transactivation of the NOS2 promoter [1]: slightly increases
κB-binding activity [1]: slightly increases
phosphorylation of Elk-1 [2]: decreases phosphorylation of p38 and Elk-1
MKP-1 association with p300 [3]: MKP-1 associates with p300 in TSA-treated macrophages
MKP-1 expression [4]: increases the expression of MKP-1 levels
interaction between mutant MKP-1(K57R) and p38 ([5]; MKP-1(K57R)-ERα): not able to affect the interaction between mutant MKP-1(K57R) and p38
interaction between MKP-1(WT) and p38 ([5]; MKP-1(WT)-ERα): increases the interaction between MKP-1(WT) and p38
LPS-induced phospho-p38, control siRNA cells ([6]; RAW cells expressing control hairpin RNA, LPS and TSA): limits this increase
effect of TSA on phospho-p38, MKP-1 siRNA cells ([6]; RAW cells with siRNA of MKP-1, LPS and TSA): siRNA of MKP-1 blocks the effect of TSA
LPS-induced NOS2 expression, control vs MKP-1 siRNA cells [7]: decreases LPS-induced NOS2 expression in control cells, but not in cells with decreased MKP-1
phospho-p38, WT vs MKP-1−/− primary macrophages [8]: only suppresses phospho-p38 in macrophages from WT mice, not in macrophages from MKP-1^−/− mice
mortality after LPS, effect of TSA, MKP-1 KO mice [9]: minimal and insignificant effect on mortality; also recorded: small protective effect on MKP-1^−/− mouse mortality
LPS-induced leukocyte infiltration / inflammation in liver ([10]; livers 2 h after LPS): decreases LPS-induced inflammation
LPS-induced hepatocyte edema and necrosis ([10]; livers 2 d after LPS): limits LPS-induced hepatocyte edema and necrosis
suppression of TNF-α, MKP-1−/− macrophages [11]: 27%
suppression of TNF-α, WT macrophages [11]: 87%
NOS2 steady-state protein levels in liver [12]: decreases NOS2 steady-state protein levels in liver
acetylation of MKP-1 in liver [13]: increases acetylation of MKP-1 in vivo
